Test results: article PMC11112339 (iScience, 2024)
Entries after “also recorded” stand apart in the source; their conditions may differ.

Assays:
mVDAC1 wild-type [1] = target: T1, mVDAC1 wild-type (Mus musculus, UniProt Q60932); assay: Thermal denaturation; assay type: binding; conditions: mean ± SEM n=3; for Temperature denaturation inflection point (Ti) shift: mVDAC1 0.9 mg/mL in LDAO, VA molecule 1 mM vs DMF 0.5%; for Inflection temperature T(i), WT: small molecule 1 mM in DMF
In short: (§1)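 Wild-type or mutant refolded mVDAC1 (0.9 mg/ml final in 20 mM Tris-HCl, 50 mM NaCl, 0.1% LDAO, pH 8.0) was pretreated 1 h at 4°C with 1 mM test compound or 0.5% DMF. It was heated in capillaries from 35 to 95°C at 30°C/min while tryptophan fluorescence was read at 330/350 nm. Ti was the first-derivative maximum of F350/F330, checked by Hill fit. ΔTi was treated versus untreated, with ≥3 repeats.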

mVDAC1 N238K [2] = target: T2, mVDAC1 N238K (Mus musculus, UniProt Q60932, N251K); assay: Thermal denaturation; assay type: binding; conditions: small molecule 1 mM in DMF; mean ± SEM n=3
T2 sequence (Q60932 14-296 N251K): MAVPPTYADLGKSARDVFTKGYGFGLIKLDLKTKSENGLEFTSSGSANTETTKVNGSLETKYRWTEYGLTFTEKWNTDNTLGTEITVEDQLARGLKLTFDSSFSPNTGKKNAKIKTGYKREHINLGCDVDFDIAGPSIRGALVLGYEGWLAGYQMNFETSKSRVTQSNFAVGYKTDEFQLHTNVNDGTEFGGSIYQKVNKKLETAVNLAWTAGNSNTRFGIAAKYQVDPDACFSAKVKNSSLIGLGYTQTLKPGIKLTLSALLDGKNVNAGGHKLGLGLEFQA
In short: as §1

mVDAC1 N238F = mVDAC1 N238F (Mus musculus, UniProt Q60932, N251F); assay: Thermal denaturation; assay type: binding; conditions: small molecule 1 mM in DMF; mean ± SEM n=3
Chain of mVDAC1 N238F (Q60932 14-296 N251F): as the sequence (Q60932 14-296 N251K) above, with K238F counted along it
In short: as §1

mVDAC1 N238R = mVDAC1 N238R (Mus musculus, UniProt Q60932, N251R); assay: Thermal denaturation; assay type: binding; conditions: small molecule 1 mM in DMF; mean ± SEM n=3
Chain of mVDAC1 N238R (Q60932 14-296 N251R): as the sequence (Q60932 14-296 N251K) above, with K238R counted along it
In short: as §1

mVDAC1 R218Y = mVDAC1 R218Y (Mus musculus, UniProt Q60932, R231Y); assay: Thermal denaturation; assay type: binding; conditions: small molecule 1 mM in DMF; mean ± SEM n=3
Chain of mVDAC1 R218Y (Q60932 14-296 R231Y): as the sequence (Q60932 14-296 N251K) above, with R218Y, K238N counted along it
In short: as §1

mVDAC1 N207R = mVDAC1 N207R (Mus musculus, UniProt Q60932, N220R); assay: Thermal denaturation; assay type: binding; conditions: small molecule 1 mM in DMF; mean ± SEM n=3
Chain of mVDAC1 N207R (Q60932 14-296 N220R): as the sequence (Q60932 14-296 N251K) above, with N207R, K238N counted along it
In short: as §1

mVDAC1 K236A [3] = target: T3, mVDAC1 K236A (Mus musculus, UniProt Q60932, K249A); assay: Thermal denaturation; assay type: binding; conditions: small molecule 1 mM in DMF; mean ± SEM n=3
T3 sequence (Q60932 14-296 K249A): as the sequence (Q60932 14-296 N251K) above, with K236A, K238N counted along it
In short: as §1

mVDAC1 F18A = mVDAC1 F18A (Mus musculus, UniProt Q60932, F31A); assay: Thermal denaturation; assay type: binding; conditions: small molecule 1 mM in DMF; mean ± SEM n=3
Chain of mVDAC1 F18A (Q60932 14-296 F31A): as the sequence (Q60932 14-296 N251K) above, with F18A, K238N counted along it
In short: as §1

mVDAC1 = mVDAC1 (Mus musculus, UniProt Q60932); assay: 19F NMR protein-ligand interaction experiment; assay type: binding; conditions: compound 100 μM in LDAO buffer, with 5 μM mVDAC1
Chain of mVDAC1 (Q60932 14-296): as the sequence (Q60932 14-296 N251K) above, with K238N counted along it
In short: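 Recombinant mouse VDAC1 was expressed in E. coli M15, refolded from inclusion bodies into LDAO and purified by SEC. Test compound was used at 100 μM final in 20 mM Tris-HCl, 50 mM NaCl, 0.1% LDAO, pH 8.0, with or without 5 μM VDAC1. 19F spectra were taken at 298 K: 0.56 s acquisition, 1 s inter-scan delay, 256 scans, 2 Hz exponential broadening.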

mVDAC1 wild-type [4] = target: T1, mVDAC1 wild-type; assay: Fluorescence polarization NADH competition assay; assay type: binding
In short: (§2)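 This is an FP competition assay. Refolded, SEC-purified recombinant mVDAC1 (7 μM) was preloaded with 5 μM NADH and titrated with increasing test compound. Buffer was 20 mM Tris, 50 mM NaCl, 0.1% LDAO, pH 8.0. FP was computed from parallel and perpendicular intensities. Apparent KD came from a Hill fit of FP against compound concentration, run in triplicate.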

mVDAC1 N238K [5] = target: T2, mVDAC1 N238K; assay: Fluorescence polarization NADH competition assay; assay type: binding
In short: as §2

mVDAC1 K236A [6] = target: T3, mVDAC1 K236A; assay: Fluorescence polarization NADH competition assay; assay type: binding; conditions: apparent KD, NADH 5 μM, protein 7 μM, mean ± SEM n=3
In short: as §2

NIH-3T3 = assay: Cell viability MTT assay; assay type: cell-based; conditions: Mus musculus, NIH3T3, 48 h, read-out: Half the effective dose (EC50), cell viability
In short: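 NIH-3T3 kept in high-glucose DMEM with 10% calf serum and penicillin/streptomycin at 37°C, 5% CO₂, used at 70–80% confluency. Seeded 10.000 cells/well, treated 24 h later with a concentration range of test compound for 48 h. MTT added (final 5 mg/ml), 3 h at 37°C, formazan dissolved in DMSO, absorbance 590 nm. n = 3, mean ± SEM; EC50 by nonlinear regression.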

[7] = test system: iCCA patient-derived 2D cells; assay: MTT viability of patient-derived 2D cells; assay type: cell-based, human; conditions: 72 h exposure, 2μM
In short: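 Primary 2D cells came from iCCA patient biopsies, with paired non-tumour cells as control. Cells were grown in DMEM/F-12 with 10% FBS and 1% pen/strep. They were seeded at 5.000 cells/well, treated 3 days later with test compound at 2 μM for 72 h, and scored by MTT absorbance. n = 3.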

Tumor (iCCA) organoids = assay: Organoid viability, CellTiter-Glo 3D; assay type: cell-based, human; conditions: 72 h; for EC50: Homo sapiens, read-out: EC50, iCCA-derived organoids growth
In short: (§3)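 Organoids came from dissociated patient tumour (iCCA) or non-tumour biopsies, embedded in reduced-growth-factor BME droplets with expansion medium. After 3 days, test compound was added at graded concentrations in expansion medium with 0.02% Tween20 for 72 h. Viability was read by CellTiter-Glo 3D luminescence as % of DMSO-treated organoids, with ≥3 independent experiments. EC50 (tumour organoids) came from nonlinear regression.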

non-tumor (NT) organoids = assay: Organoid viability, CellTiter-Glo 3D; assay type: cell-based, human; conditions: 72 h
In short: as §3

mVDAC1 wild-type [8] = target: T1, mVDAC1 wild-type; assay: Fluorescence polarization, NADH binding to purified VDAC1; conditions: read-out: KD of NADH, VDAC1 wild-type; 5 μM NADH titrated with protein; Hill fit
In short: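 NADH at 5 μM was titrated with increasing recombinant refolded mVDAC1 in 20 mM Tris, 50 mM NaCl, 0.1% LDAO, pH 8.0. NADH intrinsic fluorescence was read at ex 355 / em 460 nm. FP was computed from parallel and perpendicular intensities. KD came from a nonlinear Hill fit of FP against protein concentration, in triplicate.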

T1 sequence (Q60932 14-296): as the sequence (Q60932 14-296 N251K) above, with K238N counted along it

Row | Structure (SMILES) | Temperature denaturation inflection point (Ti) shift (mVDAC1 wild-type [1]) | Inflection temperature T(i), WT (mVDAC1 wild-type [1]) [°C] | Inflection temperature T(i), N238K (mVDAC1 N238K [2]) [°C] | Inflection temperature T(i), N238F (mVDAC1 N238F) [°C] | Inflection temperature T(i), N238R (mVDAC1 N238R) [°C] | Inflection temperature T(i), R218Y (mVDAC1 R218Y) [°C] | Inflection temperature T(i), N207R (mVDAC1 N207R) [°C] | Inflection temperature T(i), K236A (mVDAC1 K236A [3]) [°C] | Inflection temperature T(i), F18A (mVDAC1 F18A) [°C] | 19F resonance change upon VDAC1 binding (mVDAC1) | Kd (mVDAC1 wild-type [4]) [µM] | Kd (mVDAC1 N238K [5]) [µM] | Kd (mVDAC1 K236A [6]) [µM] | EC50 (NIH-3T3) [µM] | reduction in iCCA cell viability [7] | effect on viability of iCCA organoids (Tumor (iCCA) organoids) | EC50 (Tumor (iCCA) organoids) [µM] | effect on viability of non-tumor organoids (non-tumor (NT) organoids) | Kd (mVDAC1 wild-type [8]) [µM]
1 | O=C(CC(O)(c1nc2ccccc2s1)C(F)(F)F)c1cccc(Br)c1 (stereo not drawn) [VA-C1, 3-(1,3-benzothiazol-2-yl)-1-(3-bromophenyl)-4,4,4-trifluoro-3-hydroxybutan-1-one] | +4.6 ± 0.1 °C | 60.2 ± 0.1 | 64.0 ± 0.1 | 64.0 ± 0.1 | 62.5 ± 0.1 | 62.3 ± 0.1 | 63.2 ± 0.1 | 57.3 ± 0.1 | 58.0 ± 0.1 | direct binding; also recorded: reduction and broadening of its peak | 18.7 ± 0.3 | 15.2 ± 0.1 | 26.4 ± 0.4 | 146 ± 3 | about 50% | reduce cell viability of iCCA organoids in a dose-dependent manner | 15 ± 2 | – | –
2 | CC(=O)N(c1nc(COC(=O)c2ccsc2)cs1)c1ccccc1F [VA-D10, [2-(N-acetyl-2-fluoroanilino)-1,3-thiazol-4-yl]methyl thiophene-3-carboxylate] | +4.9 ± 0.1 °C | 60.5 ± 0.1 | 64.4 ± 0.1 | 63.3 ± 0.1 | 63.1 ± 0.1 | 62.2 ± 0.2 | 62.9 ± 0.1 | 57.9 ± 0.1 | 57.3 ± 0.1 | direct binding; also recorded: significantly move their chemical shifts | 18.5 ± 0.2 | 10.7 ± 0.1 | 28 ± 0.7 | 160 ± 4 | about 50% | reduce cell viability of iCCA organoids in a dose-dependent manner | 25 ± 6 | – | –
3 | Cc1ccc(C(=O)OCC(=O)N=c2sccn2Cc2ccccc2Cl)s1 [VA-C6, [2-[[3-[(2-chlorophenyl)methyl]-1,3-thiazol-2-ylidene]amino]-2-oxoethyl] 5-methylthiophene-2-carboxylate] | +4.6 ± 0.1 °C | 60.2 ± 0.1 | 63.8 ± 0.1 | 63.2 ± 0.1 | 61.8 ± 0.1 | 61.6 ± 0.1 | 63.0 ± 0.1 | 57.0 ± 0.1 | 58.1 ± 0.1 | – | 18.7 ± 0.6 | 14.9 ± 0.5 | 28.8 ± 0.2 | 127 ± 4 | – | – | – | – | –
4 | Nc1ccn([C@@H]2O[C@H](CO)[C@@H](O)C2(F)F)c(=O)n1 [GMB, gemcitabine, reference compound] | – | – | – | – | – | – | – | – | – | – | – | – | – | – | – | significant efficacy | – | significant efficacy | –
5 | NC(=O)C1=CN([C@@H]2O[C@H](COP(=O)(O)OP(=O)(O)OC[C@H]3O[C@@H](n4cnc5c(N)ncnc54)[C@H](O)[C@@H]3O)[C@@H](O)[C@H]2O)C=CC1 [NADH] | – | – | – | – | – | – | – | – | – | – | – | – | – | – | – | – | – | – | 6.8 ± 0.06
6 | O=C1C(=Cc2ccc(Cl)cc2)CSc2ccccc21 [VA-D11, 3-[(4-chlorophenyl)methylidene]thiochromen-4-one] | +4.7 ± 0.1 °C | 60.2 ± 0.1 | 64.5 ± 0.1 | 63.1 ± 0.1 | 63.1 ± 0.1 | 62.3 ± 0.1 | 62.9 ± 0.1 | 57.9 ± 0.1 | 57.2 ± 0.1 | – | 15.9 ± 0.7 | 13.1 ± 0.4 | 24.2 ± 0.6 | 118 ± 3 | – | – | – | – | –
